Rpn11 inh = inhibitors of human proteasome Rpn11 | human 26S proteasome, Ub4-pepOG fluorescence polarization; 20S core pre-blocked with epoxomicin | O00487 | inhibition, % at 20 µM | hit rate 0.59% among 360,000;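 active means inhibition at 20 µM, scaled to each plate's controls, above about 33%, limit read from the data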
STEP inh = blocks human striatal-enriched tyrosine phosphatase | recombinant STEP, OMFP fluorogenic substrate, fluorescence | hit rate 0.25% among 360,000 | inhibition, % at 20 µM | P54829;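 active means inhibition at 20 µM, scaled per plate between control wells, above about 37%, limit read from the data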
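Assay system: isolated STEP enzyme. Buffer or medium: pH 6.0 Bis-Tris with DTT and Tween 20. Also added: fluorogenic phosphatase substrate OMFP at 25 µM final. Dosing: 20 µM, 1% DMSO. Timing: 20 min reaction, room temperature, in the dark. Measured by: fluorescence intensity, excitation 480 nm, emission 540 nm. Evaluation: normalized % inhibition.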
Scp-1 inhibitor = Scp-1 (human) phosphatase inhibition. AID 493091. Recombinant Scp1, phosphopeptide, malachite green phosphate absorbance. inhibition, % at 20 µM. hit rate 0.88% among 340,000;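 active means inhibition above about 50% at 20 µM, limit read from the data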
Target sequence (Q9GZU7 76-261 limits assumed): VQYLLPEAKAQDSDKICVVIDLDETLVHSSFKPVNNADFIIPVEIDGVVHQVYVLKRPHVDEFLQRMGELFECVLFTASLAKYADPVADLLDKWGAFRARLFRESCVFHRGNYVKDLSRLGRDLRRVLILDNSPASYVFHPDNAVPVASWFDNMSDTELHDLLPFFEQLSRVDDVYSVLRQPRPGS
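Assay system: SCP-1 catalytic fragment, aa 76-261 | Buffer or medium: Tris acetate buffer pH 5.5 with MgCl2 and Tween-20 | Compound: One concentration, 20 µM, with 1.0% DMSO | Also added: Phospho 17-mer peptide substrate | Signal: Absorbance at 630 nm | Incubation: 45 min enzyme reaction at room temperature | Measure: % inhibition of SCP-1 phosphate liberation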
LMPTP block = blocks human LMPTP phosphatase | hit rate 0.22% among 360,000 | recombinant LMPTP-A, OMFP fluorogenic substrate, fluorescence intensity | inhibition, % at 20 µM;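 active means compounds that cut the enzyme signal by at least half of the control window in the single-dose screen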
Target sequence (P24666 whole entry, looked up): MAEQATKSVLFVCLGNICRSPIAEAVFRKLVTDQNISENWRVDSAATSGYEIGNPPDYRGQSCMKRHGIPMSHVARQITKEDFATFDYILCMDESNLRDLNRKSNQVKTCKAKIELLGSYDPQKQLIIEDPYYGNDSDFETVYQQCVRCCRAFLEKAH
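Assay system: LMPTP-A phosphatase enzyme | Input: 0.625 nM enzyme | Also added: Fluorogenic phosphatase substrate OMFP at 400 µM final | Compound dosing: One test concentration per compound, 20 µM, with 3% DMSO overall | Schedule: 50 min enzyme reaction at room temperature, protected from light | Signal: Fluorescence intensity | Benchmarks: no-enzyme and uninhibited controls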
DNMT1 inh = DNMT1 (human) enzyme inhibition; DNMT1 molecular beacon, Hinp1I cleavage, fluorescence; inhibition (reported as % activation of signal), % at 10 µM; hit rate 0.83% among 360,000; in the data active means inhibition above about 50%
SUMO1 PPI mod = modulators of human SUMO1-mediated protein-protein interactions; P63165; SUMO1 binding to a labelled peptide, TR-FRET, 1 h; inhibition, % at 20 µM; hit rate 0.33% among 360,000; in the data active means inhibition above about 37%
Target sequence (P63165 whole entry, looked up): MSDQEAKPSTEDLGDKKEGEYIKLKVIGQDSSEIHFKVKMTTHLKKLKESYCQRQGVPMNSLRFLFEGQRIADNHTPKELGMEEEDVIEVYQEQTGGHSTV
Scp-1 conf = Scp-1 (human) inhibition, single-dose confirmed; recombinant SCP-1 catalytic domain, phosphate release, malachite green absorbance; shares compounds with Scp-1 inhibitor; hit rate 61% among 2,500; inhibition, % at 20 µM; AID 540281
MG interference = colorimetric interference in Scp-1 counter-screen. apparent inhibition (interference), % at 20 µM. Colorimetric interference counterscreen, malachite green absorbance 630 nm. shares compounds with Scp-1 inhibitor. 2,500 tested, under 10 active;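 further: compounds added after enzyme reaction finished so only phosphate colour detection is probed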
Scp1 DSF = validation of human Scp-1 inhibitors by thermal shift binding; shares compounds with Scp-1 inhibitor; Recombinant SCP1, Sypro Orange thermal shift Tm; thermal shift relative to vanadate control, % at 40 µM; hit rate 25% among 1,500; AID 540329;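 active means substances whose mean melting-temperature shift, as a percentage of the reference inhibitor's shift, reaches about 5.3%, limit read from the data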
DNMT1 inh conf = confirmation of human DNMT1 inhibitors; hit rate 8% among 2,300; inhibition, % at 10 µM; shares compounds with DNMT1 inh; DNMT1 molecular beacon HinP1I cleavage, fluorescence;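 active means average inhibition of at least 30% in the single-concentration confirmation test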
DNMT1 interf = shows spectral interference in the DNMT1 beacon assay; shares compounds with DNMT1 inh; DNMT1 molecular beacon spectral interference counterscreen, fluorescence 485/520; activation (fluorescence interference), % at 10 µM; hit rate 1% among 2,300; AID 602387;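 active means activation of at least 30% at 10 µM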;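 further: DNMT1 catalytic domain with a HinP1I cleavage step and a FAM/dabcyl DNA beacon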
STEP inh conf = confirmation of human STEP phosphatase inhibitors; shares compounds with STEP inh; recombinant STEP, OMFP fluorogenic substrate, fluorescence; inhibition, % at 20 µM; hit rate 32% among 520; AID 623866; call rule not given here
Large screens that a line does not name were inactive (follow-up assays come after a bar, where shown); ! = not confirmed by another sample. Most compounds without a hit are left out; they make up all but 2.3% or so of the library.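 How the source made its calls, unless noted: active means inhibition of at least 30% at 20 µM; inactive means the rest.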

O=C1Nc2ccccc2SC(c2ccccc2)C1O (stereo unspecified)	Scp-1 inhibitor 74, DNMT1 inh 99 | Scp-1 conf 64 | MG interference inactive | Scp1 DSF 6.6 | DNMT1 inh conf inactive | DNMT1 interf inactive
O=C(NCc1ccccc1Cl)C(=O)c1cn(CC(=O)N2CCOCC2)c2ccccc12	none
CC1CCC(=C(C#N)c2nc(-c3cc4ccccc4oc3=O)cs2)CC1 (stereo unspecified)	none
COc1ccc(NC(=O)/C(C#N)=C\c2ccc(Br)o2)cc1	Scp-1 inhibitor 94, DNMT1 inh 79 | Scp-1 conf 58 | MG interference inactive | Scp1 DSF inactive | DNMT1 inh conf inactive | DNMT1 interf inactive
O=C(NC1CC1)c1ccc(-n2cccc2)cc1	none
COc1ccc2cc(C(=O)Nc3ccc(F)cc3)sc(=O)c2c1OC	STEP inh 49.3, Scp-1 inhibitor 55.5 | Scp-1 conf 41.2 | MG interference inactive | Scp1 DSF inactive | STEP inh conf inactive
O=C(Nc1ccc2oc(-c3ccccc3F)nc2c1)c1ccc([N+](=O)[O-])o1	STEP inh 99.2, Scp-1 inhibitor 101.1, LMPTP block 89.8, DNMT1 inh 107.9, SUMO1 PPI mod 98.5 (not shown: Rpn11 inh) | Scp-1 conf 94.6 | MG interference inactive | Scp1 DSF inactive | DNMT1 inh conf inactive | DNMT1 interf inactive | STEP inh conf inactive
COc1cccc(N2[C@@H](CC(=O)O)c3ccc(/C=C/C(=O)O)cc3S2(=O)=O)c1	STEP inh 50.2, Scp-1 inhibitor 70.2, DNMT1 inh 101.8 | Scp-1 conf 54.1 | MG interference inactive | Scp1 DSF inactive | DNMT1 inh conf inactive | DNMT1 interf inactive | STEP inh conf 36.4
CC(C)Cn1c(N)c(C(=O)NCC2CCCO2)c2nc3ccccc3nc21 (stereo unspecified)	DNMT1 inh 74 | DNMT1 inh conf inactive | DNMT1 interf inactive
O=C(N/N=C/c1cccc([N+](=O)[O-])c1)c1cc2ccccc2o1	STEP inh 62.6, Scp-1 inhibitor 51.2, DNMT1 inh 93.9 | Scp-1 conf inactive | MG interference inactive | DNMT1 inh conf inactive | DNMT1 interf inactive | STEP inh conf inactive
COC(=O)c1sc(NC(=S)NC(=O)c2cccc(C)c2)nc1C	none
Cc1cccc(C(=O)N=c2c(C#N)cc3c(=O)n4cccc(C)c4nc3n2Cc2ccco2)c1	Scp-1 inhibitor 85!, DNMT1 inh 51!, SUMO1 PPI mod 51! | Scp-1 conf 46 | MG interference inactive | Scp1 DSF 15 | DNMT1 inh conf inactive | DNMT1 interf inactive
COCC(C)n1c(-c2ccc3c(c2)NC(=O)CO3)csc1=Nc1ccc(OC(F)F)cc1 (stereo unspecified)	none
CC[n+]1ccccc1/C=C/Nc1ccccc1	none
C=CCNc1nc(C(=O)OCC(=O)c2cccc(Br)c2)cs1	Scp-1 inhibitor 57, DNMT1 inh 59 | Scp-1 conf 60 | MG interference inactive | Scp1 DSF 11 | DNMT1 inh conf inactive | DNMT1 interf inactive
O=C(Nc1nc2ccsc2c(=O)s1)c1ccc(Cl)cc1	STEP inh 96.0, Scp-1 inhibitor 102.7, LMPTP block 53.9 | Scp-1 conf 72.1 | MG interference inactive | Scp1 DSF inactive | STEP inh conf inactive
O=C1O[C@@H](c2ccccc2)C[C@@H](O)[C@H](O)CCCc2ccccc21	none (no result: Rpn11 inh, STEP inh, Scp-1 inhibitor, DNMT1 inh)
CCN1CCN(CCCNC(=O)c2cc3c(=O)[nH]c4ccccc4c3s2)CC1	none
Cc1cc(=O)oc2cc(NC(=O)c3cccc(F)c3)ccc12	STEP inh 91, Scp-1 inhibitor 63, DNMT1 inh 58 | Scp-1 conf 35 | MG interference inactive | Scp1 DSF inactive | DNMT1 inh conf inactive | DNMT1 interf inactive | STEP inh conf inactive
Cc1cc(=O)oc2cc(NC(=O)c3ccc(OC(F)F)cc3)ccc12	STEP inh 84, Scp-1 inhibitor 87 | Scp-1 conf 79 | MG interference inactive | Scp1 DSF inactive | STEP inh conf inactive
CCOC(=O)C1=C(c2ccccc2)N=c2s/c(=C\c3cc(OC)c(OC)c(OC)c3)c(=O)n2C1c1cccs1 (stereo unspecified)	none
COc1ccc(S(=O)(=O)N2CCOCC2)cc1NC(=O)c1cccc(-n2cccc2)c1	Scp-1 inhibitor 58, DNMT1 inh 73 | Scp-1 conf inactive | MG interference inactive | DNMT1 inh conf inactive | DNMT1 interf inactive
Cc1c(N2C(=O)c3ccc(Br)cc3C2=O)c(=O)n(-c2ccccc2)n1C	none
CCC(NC(=O)OCc1ccccc1)C(=O)Oc1ccc2ccc(=O)oc2c1 (stereo unspecified)	none
COc1ccc(C2(CNC(=O)c3ccccc3[N+](=O)[O-])CCOCC2)cc1	none
CC(=O)N1CCN(Cc2cc(=O)oc3cc(C)cc(C)c23)CC1	none (no result: Scp-1 inhibitor)
Cc1ccc(NC(=O)COC(=O)c2ccc(-n3cccn3)cc2)cc1C	none
COC(=O)[C@@]12CCCN1[C@H](c1ccc(-c3cccc(Cl)c3)cc1)[C@H]1C(=O)N(C)C(=O)[C@H]12	none
Cc1ccc(-c2c(NCCc3ccccc3)c(=O)c2=O)cc1	STEP inh 57.1, Scp-1 inhibitor 89.0 | Scp-1 conf 59.0 | MG interference inactive | Scp1 DSF inactive | STEP inh conf inactive
C=CCNc1nc(C(=O)OCC(=O)N(Cc2ccccc2)C(C)C)cs1	none
Cc1cc(N)n(-c2ccc(Oc3ccccc3)c(S(=O)(=O)O)c2)n1	STEP inh 43.3, Scp-1 inhibitor 75.2 | Scp-1 conf 60.2 | MG interference inactive | Scp1 DSF inactive | DNMT1 inh conf inactive | DNMT1 interf inactive | STEP inh conf inactive
CCCCCCCCCCC[N+](C)(C)CC/C=C1/c2ccccc2Sc2ccc(Cl)cc21	none
COc1ccc(/C=N/NC(=O)c2cccc(NC(C)=O)c2)c(C(=O)O)c1OC	none
CCc1nnc(NC(=O)CSc2nnc3scc(-c4ccc(C)cc4)n23)s1	none
CCOc1cc2[nH]c(=S)n(CCC(=O)NC3CCCCC3)c(=O)c2cc1OCC	DNMT1 inh 51.1 (no result: Scp-1 inhibitor) | DNMT1 inh conf inactive | DNMT1 interf inactive
CCOc1cc(/C=N/Nc2ccccc2Cl)ccc1OCC(=O)O	Scp-1 inhibitor 54, DNMT1 inh 58 | Scp-1 conf inactive | MG interference inactive | DNMT1 inh conf inactive | DNMT1 interf inactive
CCC(=O)Nc1ccc(NC(=O)CSc2nnnn2C2CCCC2)cc1C	none
CSCC[C@H](NS(=O)(=O)c1ccc(C(C)=O)cc1)c1nnc2ccccn12	STEP inh 55, Scp-1 inhibitor 61, DNMT1 inh 55 | Scp-1 conf 64 | MG interference inactive | Scp1 DSF inactive | DNMT1 inh conf inactive | DNMT1 interf inactive

Screening results (PubChem BioAssay)
